We go through one molecule from ChEMBL document CHEMBL4033786, “Discovery of Novel 1-Cyclopentenyl-3-phenylureas as Selective, Brain Penetrant, and Orally Bioavailable CXCR2 Antagonists” (J Med Chem, 2018).

Molecules are shown by their SMILES. ≈ marks a conversion by molar mass, not a printed value.

Series [1] can be described thus: Ratio of brain dose normalized AUC (0 to 7 hrs) to […] dose normalized AUC (0 to 7 hrs), Kp of the compound in Han-Wistar SOA rat model at 2 mg/kg administered via oral gavage by UPLC/MS/MS analysis. It counts as ADME, organism-based. Summed up:
(§1)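 Male Han-Wistar rats given a single 2 mg/kg oral gavage as a suspension in DMSO:1% methylcellulose (1:99). Blood was taken by cardiac puncture under isoflurane at 0.25–7 h, diluted 1:3 with water, and brains were homogenized in 3-fold PBS. Samples were extracted by acetonitrile protein precipitation and quantified by UPLC/MS/MS. Kp = brain DNAUC0-7h/blood DNAUC0-7h; Kp,uu = Kp×Fu,br/Fu,bl.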

The test system of series [2] is Rattus norvegicus. In words: Dose normalized AUC (0 to infinity) in Wistar rat at 2.38 mg/kg, po measured up to 4 hrs post dose. In kind it is ADME, organism-based. Conditions: in vivo.
Series [3] has as its target T1, C-X-C chemokine receptor type 2 (Homo sapiens, UniProt P25025).
T1 sequence (P25025 whole entry): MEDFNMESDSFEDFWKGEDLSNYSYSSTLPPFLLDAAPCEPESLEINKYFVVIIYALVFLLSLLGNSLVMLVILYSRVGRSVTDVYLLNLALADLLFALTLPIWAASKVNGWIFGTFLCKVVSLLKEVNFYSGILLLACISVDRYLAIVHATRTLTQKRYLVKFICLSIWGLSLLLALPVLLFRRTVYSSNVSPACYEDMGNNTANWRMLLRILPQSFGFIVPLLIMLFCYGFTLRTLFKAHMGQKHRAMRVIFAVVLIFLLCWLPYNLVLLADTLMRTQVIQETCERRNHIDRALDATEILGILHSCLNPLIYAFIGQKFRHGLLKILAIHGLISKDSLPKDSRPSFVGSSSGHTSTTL
As to the kind of experiment: Antagonist activity at CXCR2 in human whole blood assessed as inhibition of GROalpha-stimulated CD11b upregulation preincubated for 15 mins followed by GROalpha stimulation measured after 15 mins by FITC-staining based FACS analysis.

The nature of series [4]: Unbound brain-to-blood concentration ratio in Han-Wistar SOA rat model at 2 mg/kg administered via oral gavage by UPLC/MS/MS analysis. In kind it is ADME, organism-based. As to conditions: read-out: K(p,uu,brain). The method, boiled down: as §1
In series [5] the target is T1, C-X-C chemokine receptor type 2. In words: Antagonist activity at TEV protease cleavage site linked GAL4-VP16-fused recombinant human CXCR2 expressed in cells assessed as inhibition of […] human CXCL1-stimulated beta-arrestin recruitment by CCF4-AM-fluorescence based FRET assay. It counts as cell-based. Conditions: read-out: pIC50 (converted). The method, boiled down: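 Stable cell line expressing recombinant human CXCR2 linked to a TEV site and Gal4-VP16. Cells were starved 24 h at 37 °C, 5% CO2, then resuspended at ~200,000 cells/mL. They were given compound in DMSO (concentration-response), stimulated with 80 nM hCXCL1 and incubated overnight at 37 °C. CCF4-AM substrate was then added for 2 h at RT in the dark.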
(In general: Activated receptors often draw arrestin, which recruitment assays turn into a signal.)

Series [6] can be described thus: Oral bioavailability in Wistar rat at 2.38 mg/kg measured up to 4 hrs after dose. In kind it is ADME, organism-based. Conditions: in vivo.
The nature of series [7]: Efflux ratio of passive permeability in MDCK2-MDR1 cells transduced with BacMam2-BCRP at 3 uM after 90 mins by Transwell assay. In kind it is ADME, cell-based, Canis lupus familiaris, MDCK-MDR1. As to conditions: dog. The method, boiled down: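 MDCKII-MDR1 cells transduced with BacMam2-BCRP in Transwells. Compound at 3 μM was measured in duplicate, A→B and B→A, after 90 min, with and without 5 μM GF120918. ER = B→A/A→B permeability without inhibitor. System qualified with amprenavir and dantrolene ERs.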

Series [8] can be described thus: Clearance in Wistar rat blood at 1.01 mg/kg, iv measured up to 4 hrs post dose. In kind it is ADME, organism-based.
For another series, the system named is Brain. In words: Dose normalized AUC (0 to 7 hrs) in Han-Wistar SOA rat model brain at 2 mg/kg administered via oral gavage by UPLC/MS/MS analysis. It counts as ADME, organism-based. As to conditions: in vivo. Summed up: (§2)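 Male Han-Wistar rats were given 2 mg/kg by oral gavage as a suspension in DMSO:1% methylcellulose (1:99). Blood (cardiac puncture, EDTA-K2, under isoflurane) and brains were collected at 0.25–7 h. Brain was homogenised in 3-fold PBS, samples were protein-precipitated and quantified by UPLC/MS/MS.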

Series [9] is described as follows: Fraction unbound in Han-Wistar SOA rat model blood at 2 mg/kg administered via oral gavage by UPLC/MS/MS analysis. In kind it is ADME, organism-based.
Series [10] in a line: Elimination half life in Wistar rat at 1.01 mg/kg, iv measured up to 4 hrs post dose. As to conditions: in vivo, read-out: beta t1/2 (converted). In kind it is ADME, organism-based.
The test system of a further series is Blood. In words: Dose normalized AUC (0 to 7 hrs) in Han-Wistar SOA rat model blood at 2 mg/kg administered via oral gavage by UPLC/MS/MS analysis. In kind it is ADME, organism-based. As to conditions: in vivo. The method, boiled down: as §2
Series [11] can be described thus: Tmax in Wistar rat at 2.38 mg/kg, po measured up to 4 hrs post dose. It counts as ADME, organism-based. As to conditions: in vivo.
Series [12] in a line: Volume of distribution at steady state in Wistar rat at 1.01 mg/kg, iv measured up to 4 hrs post dose. Conditions: in vivo, read-out: Vdss. In kind it is ADME, organism-based.
Series [13] in a line: Solubility of compound in fasted state simulated intestinal fluid measured after 4 hrs. In kind it is physicochemical. The method, boiled down:
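Solubility in FaSSIF, read after 4 h incubation.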

The subject of series [14] is Rattus norvegicus. As to the kind of experiment: Dose normalized AUC (0 to infinity) in Wistar rat at 1.01 mg/kg, iv measured up to 4 hrs post dose. In kind it is ADME, organism-based. As to conditions: in vivo.
Series [15] in a line: Fraction unbound in Han-Wistar SOA rat model brain at 2 mg/kg administered via oral gavage by UPLC/MS/MS analysis. It counts as ADME, organism-based.
Series [16] can be described thus: Passive permeability in MDCK2-MDR1 cells transduced with BacMam2-BCRP at 3 uM after 90 mins by Transwell assay. In kind it is ADME, cell-based, Canis lupus familiaris, MDCK-MDR1. As to conditions: dog; read-out: permeability. Summed up: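 MDCKII-MDR1 cells transduced with BacMam2-BCRP and grown in Transwells. Compound at 3 μM, in duplicate, was incubated 90 min A→B (and B→A) with and without GF120918 (5 μM, dual P-gp/BCRP inhibitor). Passive permeability (Pexact, nm/s) was calculated by an equation from earlier work. The permeability ratio is A→B permeability with GF120918 over A→B permeability without it.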

Series [17] is described as follows: Cmax in Wistar rat at 2.38 mg/kg, po measured up to 4 hrs post dose. It counts as ADME, organism-based. Set-up: dose 2.38 mg/kg, route oral. As to conditions: in vivo.

For orientation: Kp means tissue or fluid exposure divided by exposure in the circulation. As a reminder, the bioavailability is the share of a dose that reaches the circulation, judged against a reference dose that is usually intravenous. Read a high bioavailability as much systemic uptake. The efflux ratio is the permeability from basolateral to apical divided by that in the opposite direction, in the common usage. Broadly, the clearance is the rate of elimination divided by the concentration. The low end stands for inefficient removal, the high end for efficient removal. One may read the fraction unbound as free concentration divided by total concentration. A low value points to extensive binding. As a reminder, the Tmax is the time from dosing to the highest level. The solubility is how much of the substance goes into solution per volume. Low readings indicate a poorly soluble substance, high ones a readily soluble substance. For orientation: Cmax means the maximum level reached in the sampled fluid or tissue. For `CC1=CCC[C@H]1NC(=O)Nc1ccc(Cl)c(S(=O)(=O)C(C)(C)CF)c1O`, the Kp in series [1] was found to be 0.16. In addition, the AUC/dose came out at 961 ng·h/mL/mg/kg in the series with Rattus norvegicus [2], 97 ng·h/g/mg/kg with Brain, 614 ng·h/mL/mg/kg with Blood and 1071 ng·h/mL/mg/kg with Rattus norvegicus [14]. Besides, the IC50 in series [3] is 100 nM; in series [5], 0.631 nM. Further, the Kp uu in series [4] is 0.48. This molecule had a bioavailability in [6] of 88%. Besides, the efflux ratio at 1.5 h, 3 µM in [7] came to 0.87. In addition, the clearance in series [8] amounted to 15.7 mL/min/kg. Moreover, the fraction unbound in series [9] stood at 0.011; in [15], 0.034. In addition, in [10], the half-life was 2.5 h. The Tmax in [11] is 2.5 h. Besides, the Vd in series [12] was 2.2 L/kg. In series [13], this molecule returned a solubility at 4 h of 3 µg/mL (≈ 7.41 µM). The Papp at 1.5 h, 3 µM in [16] was 65.4 ×10⁻⁶ cm/s. For the same molecule, the Cmax in series [17] was found to be 292 ng/mL.
